Results as given in publication PMC11568772 (Drug Design, Development and Therapy, 2024).

What was measured:
[1] = tested on: VEGFR-2; details: read-out: IC50 VEGFR-2; reference medicine pazopanib; cited from earlier work
[2] = tested on: VEGF-induced proliferation; details: read-out: IC50 VEGF-induced proliferation; cited from earlier work
[3] = tested on: colorectal (HCT116) carcinoma cell line; assay: MTT cytotoxicity, HCT-116; assay type: cell-based; details: Homo sapiens, HCT-116, 24 h, read-out: IC50 HCT-116
[4] = tested on: hepatocellular (HePG2) carcinoma cell line; assay: MTT cytotoxicity, HePG-2; assay type: cell-based; details: Homo sapiens, HepG2, 24 h, read-out: IC50 HePG-2
[5] = tested on: human cervical (Hela) carcinoma cell line; assay: MTT cytotoxicity, Hela; assay type: cell-based; details: 24 h, read-out: IC50 Hela
Procedure, shortened: (§1)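 Cells were grown in medium with 10% FBS, penicillin/streptomycin, 37°C, 5% CO2, then seeded at 1.0×10^4 cells/well and held 48 h. Test compound was added at 1.56, 3.125, 6.25, 12.5, 25, 50 and 100, for 24 h. MTT (5 mg/mL stock) was added for 4 h, formazan dissolved in DMSO and A570 read. Viability was taken relative to untreated wells. IC50 came from a Boltzmann sigmoidal fit, in triplicate, mean ± SD.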

[6] = tested on: breast cancer (MCF-7) cell line; assay: MTT cytotoxicity, MCF-7; assay type: cell-based; details: Homo sapiens, MCF7, 24 h, read-out: IC50 MCF-7
Procedure, shortened: as §1

[7] = tested on: WI-38 normal fibroblast cells; assay: MTT cytotoxicity towards normal human cells WI-38; assay type: cell-based; details: WI-38, 24 h, read-out: IC50 WI-38
[8] = tested on: HCT-116, HePG-2, HeLa and MCF-7 cells; assay: MTT cytotoxicity summarised over the 4 cancer cell lines; assay type: cell-based; details: Homo sapiens, read-out: IC50 range of one compound over the cancer cell lines
Procedure, shortened: as §1

[9] = target: VEGFR-2 enzyme (Homo sapiens, UniProt P35968); assay: VEGFR-2 kinase inhibitory assay; assay type: biochemical; details: for inhibition at 0.01 µM: read-out: % Inhibition 0.01 μM, VEGFR-2 enzyme, 0.01 μM; for inhibition at 0.1 µM: read-out: % Inhibition 0.1 μM, VEGFR-2 enzyme, 0.1 μM; for inhibition at 1 µM: read-out: % Inhibition 1 μM, VEGFR-2 enzyme, 1 μM; for inhibition at 10 µM: read-out: % Inhibition 10 μM, VEGFR-2 enzyme, 10 μM; for inhibition at 100 µM: read-out: % Inhibition 100 μM, VEGFR-2 enzyme, 100 μM
Sequence of VEGFR-2 enzyme (P35968 20-1356): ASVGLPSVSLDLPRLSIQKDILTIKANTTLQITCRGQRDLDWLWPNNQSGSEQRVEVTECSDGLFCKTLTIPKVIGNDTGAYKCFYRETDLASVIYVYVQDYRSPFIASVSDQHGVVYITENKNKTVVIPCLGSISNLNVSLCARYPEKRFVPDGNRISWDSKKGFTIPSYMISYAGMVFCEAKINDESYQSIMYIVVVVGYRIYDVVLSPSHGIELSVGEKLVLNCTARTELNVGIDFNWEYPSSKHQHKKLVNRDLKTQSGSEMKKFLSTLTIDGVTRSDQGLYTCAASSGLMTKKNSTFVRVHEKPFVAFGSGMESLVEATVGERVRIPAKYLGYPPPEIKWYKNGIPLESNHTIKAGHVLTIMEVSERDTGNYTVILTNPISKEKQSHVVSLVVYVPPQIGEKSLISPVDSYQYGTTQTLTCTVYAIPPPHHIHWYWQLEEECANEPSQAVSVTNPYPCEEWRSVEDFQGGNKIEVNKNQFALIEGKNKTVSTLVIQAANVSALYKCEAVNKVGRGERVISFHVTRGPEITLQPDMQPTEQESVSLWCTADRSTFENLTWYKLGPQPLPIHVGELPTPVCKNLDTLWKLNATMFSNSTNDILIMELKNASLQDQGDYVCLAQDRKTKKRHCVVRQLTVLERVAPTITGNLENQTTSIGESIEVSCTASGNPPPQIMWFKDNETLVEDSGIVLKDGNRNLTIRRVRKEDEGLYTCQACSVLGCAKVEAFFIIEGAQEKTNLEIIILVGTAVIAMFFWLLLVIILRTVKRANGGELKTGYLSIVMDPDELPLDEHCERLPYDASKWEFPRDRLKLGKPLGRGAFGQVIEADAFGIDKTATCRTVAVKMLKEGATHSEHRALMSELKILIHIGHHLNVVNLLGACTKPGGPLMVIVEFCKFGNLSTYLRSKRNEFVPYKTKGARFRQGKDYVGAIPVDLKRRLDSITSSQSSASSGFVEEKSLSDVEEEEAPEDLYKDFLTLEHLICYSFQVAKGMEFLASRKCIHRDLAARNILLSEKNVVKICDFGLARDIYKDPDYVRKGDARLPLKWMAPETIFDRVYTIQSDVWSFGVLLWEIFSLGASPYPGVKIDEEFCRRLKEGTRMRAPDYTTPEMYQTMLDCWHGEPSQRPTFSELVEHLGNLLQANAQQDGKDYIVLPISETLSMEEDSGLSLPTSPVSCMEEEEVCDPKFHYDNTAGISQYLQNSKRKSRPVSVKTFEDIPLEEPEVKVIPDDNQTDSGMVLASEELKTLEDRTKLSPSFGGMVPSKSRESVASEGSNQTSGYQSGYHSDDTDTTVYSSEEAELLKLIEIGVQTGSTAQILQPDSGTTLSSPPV

[10] = tested on: MCF-7 cells; assay: Cell cycle analysis by PI staining and flow cytometry; assay type: cell-based, human; details: MCF-7, 24 h at IC50 of the compound
[11] = tested on: MCF-7 cells; assay: Annexin V-FITC/PI apoptosis assay; assay type: cell-based, human; details: MCF-7, 24 hours of incubation
Procedure, shortened: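 MCF-7 cells were treated with test compound for 24 h, with DMSO as control. 1–5×10^5 cells were pelleted by centrifugation and resuspended in binding buffer. They were stained with Annexin V-FITC and PI for 5 min at room temperature in the dark, then analysed by flow cytometry. Quadrants: Q1 necrotic, Q2 late apoptotic, Q3 live, Q4 early apoptotic.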

[12] = tested on: prostate cancer PC3 cell line; details: read-out: IC50 PC3 cell line; cited from earlier work

Row | Structure (SMILES) | IC50 [3] [µM] | IC50 [4] [µM] | IC50 [5] [µM] | IC50 [6] [µM] | IC50 [7] [µM] | IC50 [8] [µM] | also measured
2 | COc1cc2c(Oc3ccc4[nH]c(C)cc4c3F)ncnc2cc1OCCCN1CCCC1 [Cediranib] |  |  |  |  |  |  | IC50 [2]: < 0.001 µM
3 | COc1ccc(NC(=O)NCCSc2nc3cc(Cl)ccc3c(=O)n2-c2ccccc2)cc1 [Compound 5j, 1-(2-((7-Chloro-4-Oxo-3-Phenyl-3,4-Dihydroquinazolin-2-Yl)thio)ethyl)-3-(4-Methoxyphenyl)urea] | 9.51 ± 0.9 | 12.3 ± 1 | 19.1 ± 1.4 | 16 ± 1.3 | 38.5 ± 2.5 | 9.51 to 16 | 
4 | O=C(NCCSc1nc2cc(Cl)ccc2c(=O)n1-c1ccccc1)NCCc1ccccc1 [Compound 5q, 1-(2-((7-Chloro-4-Oxo-3-Phenyl-3,4-Dihydroquinazolin-2-Yl)thio)ethyl)-3-Phenethylurea] | 32.5 ± 2.5 | 41.6 ± 2.8 | 45.2 ± 2.7 | 24.6 ± 2 | 53 ± 3.1 |  | 
5 | COc1ccc(CNC(=O)NCCSc2nc3ccccc3c(=O)n2-c2ccccc2)cc1 [Compound 5f, 1-(4-Methoxybenzyl)-3-(2-((4-Oxo-3-Phenyl-3,4-Dihydroquinazolin-2-Yl)thio)ethyl)urea] | 14.8 ± 1.3 | 34.2 ± 2.4 | 31.5 ± 2.3 | 18.7 ± 1.5 | 91.4 ± 5.1 | 14.8 to 34.2 | 
6 | O=C(NCCSc1nc2cc(Cl)ccc2c(=O)n1-c1ccccc1)Nc1ccc(C(F)(F)F)cc1 [Compound 5m, 1-(2-((7-Chloro-4-Oxo-3-Phenyl-3,4-Dihydroquinazolin-2-Yl)thio)ethyl)-3-(4-(Trifluoromethyl)phenyl)urea] | 18.1 ± 1.5 | 30.7 ± 2.2 | 27.9 ± 2.1 | 21.4 ± 1.8 | 76.3 ± 4.3 | 18.1 to 30.7 | 
7 | O=C(NCCSc1nc2ccccc2c(=O)n1-c1ccccc1)Nc1ccc(Br)cc1 [Compound 5c, 1-(4-Bromophenyl)-3-(2-((4-Oxo-3-Phenyl-3,4-Dihydroquinazolin-2-Yl)thio)ethyl)urea] | 48.2 ± 3 | 57.8 ± 3.6 | 67.7 ± 3.9 | 55.1 ± 3.2 | > 100 | 48.2 to 67.7 | 
8 | O=C(NCCSc1nc2ccccc2c(=O)n1-c1ccccc1)Nc1ccc(Cl)cc1 [Compound 5b, 1-(4-Chlorophenyl)-3-(2-((4-Oxo-3-Phenyl-3,4-Dihydroquinazolin-2-Yl)thio)ethyl)urea] | 77.3 ± 4.2 | 88.5 ± 4.8 | > 100 | 92.2 ± 4.7 | 64.3 ± 3.7 | 77.3 to 100 | 
9 | O=C(NCCSc1nc2cc(Cl)ccc2c(=O)n1-c1ccccc1)NCc1ccc(Cl)cc1 [Compound 5p, 1-(2-((7-Chloro-4-Oxo-3-Phenyl-3,4-Dihydroquinazolin-2-Yl)thio)ethyl)-3-(4-Chlorobenzyl)urea] | 8.32 ± 0.7 | 9.72 ± 0.7 | 14.3 ± 1.2 | 7.99 ± 0.5 | 56.9 ± 3.3 | 7.99 to 14.3 | IC50 [9]: 0.117 µM; inhibition at 0.01 µM [9]: 31.4%; inhibition at 0.1 µM [9]: 44.4%; inhibition at 1 µM [9]: 70.5%; inhibition at 10 µM [9]: 88.3%; inhibition at 100 µM [9]: 93.5%; Cell Cycle Distribution (%) G2-M ([10]; DMSO control 16.75): 7.82%; Cell Cycle Distribution (%) S ([10]; DMSO control 29.16): 35.02%; Cell Cycle Distribution (%) G0-G1 ([10]; DMSO control 54.09): 57.16%; necrosis (Q1) [11]: 4.23%; late apoptosis (Q2) ([11]; control 0.27%): 12.51%; early apoptosis (Q4) ([11]; control 0.61%): 26.11%; total apoptosis ([11]; control 2.29%): 42.85%
10 | O=C(NCCSc1nc2ccccc2c(=O)n1-c1ccccc1)Nc1ccc(C(F)(F)F)cc1 [Compound 5d, 1-(2-((4-Oxo-3-Phenyl-3,4-Dihydroquinazolin-2-Yl)thio)ethyl)-3-(4-(Trifluoromethyl)phenyl)urea] | 6.09 ± 2.2 | 2.39 ± 0.1 | 8.94 ± 0.7 | 4.81 ± 0.2 | 36.3 ± 2.4 | 2.39 to 8.94 | IC50 [9]: 0.274 µM; inhibition at 0.01 µM [9]: 25.5%; inhibition at 0.1 µM [9]: 38.9%; inhibition at 1 µM [9]: 60.4%; inhibition at 10 µM [9]: 83.5%; inhibition at 100 µM [9]: 91%
11 | CNC(=O)c1cc(Oc2ccc(NC(=O)Nc3ccc(Cl)c(C(F)(F)F)c3)cc2)ccn1 [SOR, Sorafenib, reference compound] |  |  |  | 4.17 ± 0.2 |  |  | IC50 [12]: 17.3 µM
